Measurements reported in ChEMBL document CHEMBL5053511, “Discovery of a Novel BCL-XL PROTAC Degrader with Enhanced BCL-2 Inhibition” (J Med Chem, 2021).
The source made the active and inactive calls. The calls are words filed in the database; no cut-off is given here.

Experiments:
[1] = target: T1, von Hippel-Lindau disease tumor suppressor/Bcl-2-like protein 1 (Homo sapiens, UniProt Q07817+P40337); test: Protac activity at VHL/BCL-XL in human MOLT-4 cells assessed as induction of BCL-XL degradation at 10 uM pretreated with MG-132 followed by compound treatement measured after 12 hrs by Western blot analysis; assay type: cell-based
Summary of the method: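 MOLT-4 cells were pretreated with 10 µM VHL-032 or 1 µM MG-132, followed by 12 h compound treatment. BCL-XL and β-actin were immunoblotted; blots representative of three experiments.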

[2] = target: T1, von Hippel-Lindau disease tumor suppressor/Bcl-2-like protein 1; test: Protac activity at VHL/BCL-XL in human platelets assessed as decrease in BCL-XL protein level at up to […] measured after 16 hrs by Western blot analysis; conditions: Platelet
Summary of the method: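 Washed human platelets were treated for 16 h at a range of concentrations, and BCL-XL was measured by western blotting.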

MOLT-4 [3] = test: Induction of apoptosis in human MOLT-4 cells assessed as early apoptotic cells at 10 nM measured after 48 hrs by annexinV-FITC/propidium iodide staining based flow cytometry (reference value: 2%); assay type: functional
MOLT-4 [4] = test: Induction of apoptosis in human MOLT-4 cells assessed as early apoptotic cells at 10 nM measured after 48 hrs in presence of QVD by annexinV-FITC/propidium iodide staining based flow cytometry (reference value: 2%); assay type: functional
[5] = (§1) Binding affinity to human BCL-XL expressed in Escherichia coli/recombinant human VHL (54 to end residues) fused to human N-terminal GST-tagged elongin-C/elongin -B/N-terminal His-tagged CUL2/Rbx1 expressed in baculovirus infected Sf21 insect cells measured after 2 hrs by AlphaScreen assay
Summary of the method: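 AlphaScreen displacement, run with or without VCB. Biotin-Bim (80 nM, for BCL-2) or biotin-Bad (16 nM, for BCL-XL) was combined with serially diluted compound and 6×His protein in 25 mM HEPES pH 7.5, 100 mM NaCl, 0.1% BSA, 0.005% Tween 20. Anti-His acceptor beads were added for 1 h at room temperature, then streptavidin donor beads for 30 min in the dark. Ki was fitted by one-site competitive model from peptide concentration and measured Kd values; reported as mean ± SD of at least two experiments in triplicate.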

[6] = as §1, with “cells assessed as ternary complex formation at up to 100000 nM” for “cells”, “30 mins” for “2 hrs”, “AlphaLISA” for “AlphaScreen”
Summary of the method: (§2)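 Cell-free ternary complex AlphaLISA: 6×His-tagged BCL-XL, BCL-2 or MCL-1 (20 nM) mixed with serially diluted compound (4× dilution) and GST-VCB (20 nM) in 25 mM HEPES pH 7.5, 100 mM NaCl, 0.1% BSA, 0.005% Tween 20. After 30 min at room temperature, glutathione donor beads were added for 15 min, then anti-His acceptor beads for 45 min in the dark. Luminescence was plotted against log compound concentration.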

[7] = Binding affinity to C-terminal His-tagged human BCL-2 (1 to 211 residues) expressed in Escherichia coli/recombinant human VHL (54 to end residues) fused to human N-terminal GST-tagged elongin-C/elongin -B/N-terminal His-tagged CUL2/Rbx1 expressed in baculovirus infected Sf21 insect cells assessed as ternary complex formation at up to 100000 nM measured after 30 mins by AlphaLISA assay; summary of the method: as §2

T1 sequence (P40337 whole entry, looked up): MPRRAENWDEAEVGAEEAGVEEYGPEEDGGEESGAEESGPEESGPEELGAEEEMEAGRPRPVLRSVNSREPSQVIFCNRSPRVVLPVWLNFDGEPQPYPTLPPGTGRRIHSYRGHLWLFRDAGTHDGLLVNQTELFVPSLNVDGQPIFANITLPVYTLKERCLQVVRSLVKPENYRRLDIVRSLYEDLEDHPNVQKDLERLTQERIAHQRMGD
T1 sequence (Q07817 whole entry, looked up): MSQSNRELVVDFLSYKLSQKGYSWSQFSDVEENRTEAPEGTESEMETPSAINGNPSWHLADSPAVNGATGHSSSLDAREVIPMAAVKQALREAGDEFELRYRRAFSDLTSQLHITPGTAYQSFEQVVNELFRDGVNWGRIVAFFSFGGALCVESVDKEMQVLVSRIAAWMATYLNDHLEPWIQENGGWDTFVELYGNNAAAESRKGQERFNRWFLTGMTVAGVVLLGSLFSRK

In the case of `Cc1ncsc1-c1ccc([C@H](C)NC(=O)[C@@H]2C[C@@H](O)CN2C(=O)[C@@H](NC(=O)CCCCCCCCC(=O)NC[C@]2(C)CCC(c3ccc(Cl)cc3)=C(CN3CCN(c4ccc(C(=O)NS(=O)(=O)c5ccc(N[C@H](CCN6CCOCC6)CSc6ccccc6)c(S(=O)(=O)C(F)(F)F)c5)cc4)CC3)C2)C(C)(C)C)cc1`, the Activity [1] is reported as “inactive”, the Activity [2] is reported as “inactive” and the Activity (MOLT-4 [3]) is reported as 25%. The Activity (MOLT-4 [4]) was 1%, the Kd [5] was 650 pM and the Activity [6] was “Active”. The Activity [7] was “Active”.
